Assay results as given in ChEMBL document CHEMBL1155099, “Natural products in parallel synthesis: triazole libraries of nonactic acid” (2008).
Calls of active or inactive are those of the source.

Tests used:
Type in all cases: functional, organism-based
[1] = system: Saccharomyces cerevisiae; experiment: Antifungal activity against Saccharomyces cerevisiae at 1 mM by almar blue dye reduction assay
Summary of the method: (§1)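 Single-point primary screen at 1 mM using Alamar Blue dye reduction as the growth read-out.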

[2] = system: Pseudomonas aeruginosa; experiment: Antibacterial activity against Pseudomonas aeruginosa at 1 mM by almar blue dye reduction assay; summary of the method: as §1
[3] = system: Staphylococcus aureus; experiment: Antibacterial activity against Staphylococcus aureus at 1 mM by almar blue dye reduction assay; summary of the method: as §1
[4] = system: Escherichia coli; experiment: Antibacterial activity against Escherichia coli at 1 mM by almar blue dye reduction assay; summary of the method: as §1
[5] = system: Bacillus cereus; experiment: Antibacterial activity against Bacillus cereus at 1 mM by almar blue dye reduction assay; summary of the method: as §1
[6] = system: Bacillus anthracis; experiment: Antibacterial activity against Bacillus anthracis at 1mM by almar blue dye reduction assay
[7] = system: Bacillus subtilis; experiment: Antibacterial activity against Bacillus subtilis at 1 mM by almar blue dye reduction assay; summary of the method: as §1
[8] = system: Cryptococcus neoformans; experiment: Antifungal activity against Cryptococcus neoformans at 1 mM by almar blue dye reduction assay; summary of the method: as §1
[9] = system: Candida albicans; experiment: Antifungal activity against Candida albicans at 1 mM by almar blue dye reduction assay; summary of the method: as §1

Measured: Activity

C[C@H](C[C@@H]1CC[C@H]([C@@H](C)C(=O)N2CCN(CC3CCCO3)CC2)O1)n1cc(C#Cc2ccccc2[N+](=O)[O-])nn1 (some centres not stated)
inactive: all assays above

CC(C)NC(=O)[C@H](C)[C@H]1CC[C@@H](C[C@@H](C)n2cc(C#CCOc3ccc(Br)cc3)nn2)O1
inactive: all assays above

COCCNCC#Cc1cn([C@H](C)C[C@@H]2CC[C@H]([C@@H](C)C(=O)N3CCN(CC4CCCO4)CC3)O2)nn1 (some centres not stated)
inactive: all assays above

C[C@H](C[C@@H]1CC[C@H]([C@@H](C)C(=O)N2CCN(CC3CCCO3)CC2)O1)n1cc(C#Cc2ccc(Oc3ccccc3)cc2)nn1 (some centres not stated)
inactive: all assays above

C[C@H](C[C@@H]1CC[C@H]([C@@H](C)C(=O)N2CCN(CC3CCCO3)CC2)O1)n1cc(C#CCN2CCN(c3ccccc3)CC2)nn1 (some centres not stated)
inactive: all assays above

Cc1cccc(NC(=O)NCC#Cc2cn([C@H](C)CC3CCC([C@@H](C)C(=O)N4CCCC4)O3)nn2)c1 (single isomer, unassigned)
inactive: all assays above

CCN(CC)C(=O)[C@H](C)[C@H]1CC[C@@H](C[C@@H](C)n2cc(C#CCN(C)CCc3ccccc3)nn2)O1
inactive: all assays above

CCN(CC)C(=O)[C@H](C)[C@H]1CC[C@@H](C[C@@H](C)n2cc(C#CCNCCOC)nn2)O1
inactive: all assays above

C[C@H](C[C@@H]1CC[C@H]([C@@H](C)C(=O)N(C)Cc2ccccc2)O1)n1cc(C#CCN2CCC(c3ccccc3)CC2)nn1
inactive: all assays above

COCC#Cc1cn([C@H](C)C[C@@H]2CC[C@H]([C@@H](C)C(=O)N3CCCC3)O2)nn1
inactive: all assays above

CCN(CC)C(=O)[C@H](C)[C@H]1CC[C@@H](C[C@@H](C)n2cc(C#CCN3CCC(c4ccccc4)CC3)nn2)O1
inactive: all assays above

COc1ccc(C#Cc2cn([C@H](C)C[C@@H]3CC[C@H]([C@@H](C)C(=O)NC(C)C)O3)nn2)cc1
inactive: all assays above

COCCNCC#Cc1cn([C@H](C)C[C@@H]2CC[C@H]([C@@H](C)C(=O)N3CCCC3)O2)nn1
inactive: all assays above
